Bioassay records (PubChem BioAssay)
PAFAH1B3 inh: inhibitors of human PAFAH1B3; inhibition, % at 3.39 µM; recombinant PAFAH1B3, FP-rhodamine probe, fluorescence polarization; 340,000 compounds, 0.28% hits; Q15102;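 active = inhibition above the screen-wide average of all tested compounds plus 3 SD, cut at about 25% in these data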;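 note: 0% = enzyme with DMSO only and 100% = wells lacking PAFAH1B3 protein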
Target sequence (Q15102 whole entry, looked up): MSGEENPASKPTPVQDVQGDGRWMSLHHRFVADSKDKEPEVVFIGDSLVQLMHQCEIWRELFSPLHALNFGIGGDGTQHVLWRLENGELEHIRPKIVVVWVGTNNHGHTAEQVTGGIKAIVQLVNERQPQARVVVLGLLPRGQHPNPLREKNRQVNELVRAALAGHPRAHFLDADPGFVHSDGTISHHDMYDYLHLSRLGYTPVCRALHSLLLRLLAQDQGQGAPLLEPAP
PAFAH1B2 inh: inhibitors of human PAFAH1B2; recombinant PAFAH1B2, FP-rhodamine activity probe, fluorescence polarization; inhibition, % at 3.39 µM; 340,000 compounds, 1.2% hits; AID 492953;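 active = inhibition above the mean of all tested compounds plus 3 SD, cut at about 24% in these data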;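 note: 0% = enzyme with DMSO and 100% = wells lacking PAFAH1B2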
PAFAH2 inh: PAFAH2 (human) inhibition | 340,000 compounds, 0.99% hits | recombinant PAFAH2, FP-rhodamine activity probe, fluorescence polarization | Q99487 | inhibition, % at 3.39 µM;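 active = inhibition above the mean over all tested compounds plus 3 SD, cut at about 30% in these data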;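 note: inhibitors block probe labeling of enzyme so polarization drops; 0% = enzyme with DMSO and 100% = wells lacking PAFAH2 protein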
ASAP1 inh: inhibitors of human ASAP1 ArfGAP activity; inhibition, % at 16.5 µM; AID 624377; 360,000 compounds, 0.19% hits; ASAP1-stimulated ARF1 GTP hydrolysis, GDP FP detection; Q9ULH1; in the data active = inhibition above about 25%;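 note: 0% = vehicle with enzyme and substrate and 100% = no enzyme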
Target sequence (Q9ULH1 325-724 limits assumed): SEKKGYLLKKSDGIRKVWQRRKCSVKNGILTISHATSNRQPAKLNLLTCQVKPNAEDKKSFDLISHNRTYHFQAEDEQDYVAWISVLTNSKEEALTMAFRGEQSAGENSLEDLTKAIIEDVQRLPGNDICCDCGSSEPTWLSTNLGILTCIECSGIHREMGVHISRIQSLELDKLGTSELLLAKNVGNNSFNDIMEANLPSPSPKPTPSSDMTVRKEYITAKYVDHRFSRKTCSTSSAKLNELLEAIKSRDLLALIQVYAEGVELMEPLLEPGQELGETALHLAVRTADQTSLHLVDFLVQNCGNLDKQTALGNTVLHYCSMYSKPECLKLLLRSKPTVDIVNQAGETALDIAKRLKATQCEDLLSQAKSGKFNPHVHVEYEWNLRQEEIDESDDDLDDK
ARFGAP1 inh: inhibits rat ARF GTPase activating protein 1 | Q62848 | Arfgap1-stimulated ARF1 GTP hydrolysis, GDP FP detection | inhibition, % at 16.5 µM | 360,000 compounds, 0.26% hits | AID 651572;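 active = inhibition above a per-plate limit, mean inhibition of low control wells plus 3 SD, cut at about 25% in these data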;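 note: 0% = DMSO wells with enzyme and 100% = wells lacking Arfgap1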
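System: truncated rat Arfgap1 GAP domain / Medium: HEPES-based buffer, pH 7.5 / Also added: N-terminally truncated human ARF1-GTP substrate / Incubation: enzyme reaction 120 min at 25 °C after 20 min preincubation / Measured by: FP of antibody-bound GDP Alexa 633 tracer, ex 620/em 688 nm / Replicates: singlicate, each compound tested once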
pPAFAH inh: pPAFAH (human) enzyme inhibition; Q13093; recombinant pPAFAH, FP-rhodamine probe fluorescence polarization; inhibition, % at 3.39 µM; 330,000 compounds, 1.5% hits;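 active = inhibition above the mean inhibition across the screen plus 3 SD, cut at about 25% in these data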;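 note: inhibitors block binding of the rhodamine activity-based probe so polarization drops; 0% = enzyme with DMSO and 100% = wells lacking pPAFAH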
An asterisk follows results filed as active; x = not tested or not shown. Hits are enriched below; roughly 2.7% of the tested compounds scored in any of these assays.

SMILES	PAFAH1B3 inh	PAFAH1B2 inh	PAFAH2 inh	ASAP1 inh	ARFGAP1 inh	pPAFAH inh
COc1cccc(-c2nc(CS(=O)(=O)CC(=O)Nc3cccc(C(C)=O)c3)c(C)o2)c1	6.6	2.8	5.0	-4.4	3.8	1.5
CCCCCNC(=O)C(C)Sc1ccc(Cl)cc1 (stereo not drawn)	3.4	29.8*	3.8	10.4	-5.3	-1.9
NS(=O)(=O)c1ccc(NC(=O)COC(=O)CCC2CCCC2)cc1	0.2	4.3	5.4	7.2	7.9	-2.9
O=C(NNC(=O)C12CC3CC(CC(C3)C1)C2)c1cnccn1	1.6	1.1	10.2	-1.5	-12.5	-0.3
Cc1ccc(C(=O)OCC(=O)Nc2sccc2C(N)=O)cc1NC(=O)c1ccco1	-1.3	-1.3	15.6	-15.1	7.0	1.2
Cc1cccc(CS(=O)(=O)Cc2ccc(C(=O)NCCCN3CCCC3)o2)c1	6.0	-5.7	-2.5	-1.8	-11.6	32.7*
O=C(NCCc1ccc(O)c(Br)c1)c1ccc(Br)o1	x	x	x	-12.6	-2.5	x
C=CCNc1cccc2c1S(=O)(=O)N[C@@H](CC(C)C)CO2	x	x	x	0.1	3.4	x
Oc1c(Br)cc(/C=N/n2c(-c3ccccc3)n[nH]c2=S)c(O)c1Br	28.3*	7.7	45.4*	x	x	x
COC(=O)[C@]12C[C@H](CC(=O)NCc3cccc(C(F)(F)F)c3)C(=O)N(Cc3ccc4c(c3)OCO4)C1=C[C@H](C(C)(C)C)O[C@@H]2C	x	x	x	-0.9	19.4	x
CCOC(=O)C1=C(C)N=c2s/c(=C\c3ccc(OCC(=O)O)cc3)c(=O)n2C1c1ccccc1OC (stereo not drawn)	-7.0	-3.0	11.7	1.2	3.7	2.7
Cc1ccnc(NC(=O)c2cc3c(=O)oc4ccc(C)cc4c3s2)c1	-1.3	0.8	-0.3	10.7	1.8	2.5
COC1=C/C(=C/c2c(N)n3cc(C)sc3nc2=O)C=CC1=O	9.1	-0.6	-2.7	5.5	-2.1	-2.0
COc1cccc(C(=O)NNC(=O)c2ccc(NS(=O)(=O)c3cccs3)cc2)c1OC	1.9	2.1	3.5	9.1	-0.1	25.6*
CCCc1nc2c(C)cc(Br)cn2c1Cc1cccc(Cl)c1	x	x	x	12.9	-13.7	x
O=[N+]([O-])c1cc(Cl)cc(/C=N/NC(=S)Nc2ccc(S(=O)(=O)N3CCOCC3)cc2)c1O	22.7	37.2*	41.9*	6.9	-0.3	51.9*
CCC(C)(C)C1CCC2(CC1)NC(=O)N(CC(=O)NCCc1ccc(OC)c(OC)c1)C2=O (stereo not drawn)	-0.8	25.4*	1.0	-17.4	9.8	1.4
COc1ccc(-c2c3c(=O)n(C)c(=O)n(C)c3cn2C2CCCCC2)cc1	10.3	4.7	8.7	-5.5	9.9	25.1*
COC(=O)c1sccc1NC(=S)N1CCN(C)CC1	5.2	4.4	0.9	0.7	-9.0	1.3
C[C@H](CO)N1C[C@H](C)[C@@H](CN(C)Cc2ccc(-c3ccccc3)cc2)OCc2cnnn2CCCC1=O	x	x	x	0.1	2.9	x
O=C(COC(=O)c1ccc(Cl)c([N+](=O)[O-])c1)Nc1ccccc1OC(F)F	-1.0	-0.1	25.7	-3.3	2.0	31.9*
CC(N=Cc1cc([N+](=O)[O-])ccc1O)c1ccccc1 (stereo not drawn)	13.3	1.9	13.2	-0.2	-4.4	-3.9
Nc1ncnc2c1ncn2[C@@H]1O[C@H](C(=O)Nc2ccc(Oc3ccccc3)nc2)[C@@H](O)[C@H]1O	x	x	x	-5.3	7.5	x
COCOCCn1cc(CN2CCS(=O)(=O)N(Cc3ccc(-c4ccc(Cl)nc4)cc3)C(C(C)C)C2=O)nn1 (stereo not drawn)	x	x	x	-2.5	-1.6	x
CCCCOc1ccc(C(=O)NCC(=O)OCCCOC(=O)CNC(=O)c2ccc(OCCCC)cc2)cc1	x	x	x	5.1	-11.7	x
SMILES	PAFAH1B3 inh	PAFAH1B2 inh	PAFAH2 inh	ASAP1 inh	ARFGAP1 inh	pPAFAH inh
Cc1ccc(C(=O)Nc2ncc(Cc3ccc(F)cc3)s2)o1	1.8	28.2*	6.4	3.7	2.4	2.2
COc1cc([C@@H]2Oc3cc(C4Oc5cc(O)cc(O)c5C(=O)[C@H]4O)ccc3O[C@H]2CO)ccc1O (stereo partly drawn)	25.0	7.8	11.3	x	x	35.3*
CCOC(=O)c1cc(CC)sc1NC(=O)C1CC(=O)NN1Cc1ccccc1 (stereo not drawn)	2.6	1.0	-11.4	2.0	1.7	31.8*
COc1ccc(C2=CC3=C(Br)C(=O)C(C)(OC(=O)c4cccs4)C(=O)C3=CO2)cc1 (stereo not drawn)	1.0	9.1	10.4	6.0	-1.7	28.2*
O=C(O)C1C2C=CC3(CN(c4cccc(C(F)(F)F)c4)C(=O)C13)O2 (stereo not drawn)	5.7	25.3*	1.4	16.6	-7.0	2.0
COc1ccccc1NS(=O)(=O)c1cccc(C(=O)OCC(=O)NC2CC2)c1	3.4	-1.8	14.4	1.9	-2.4	23.6
COc1ccc(-c2cc(C)no2)cc1S(=O)(=O)Nc1cccc(C)c1	5.6	-1.2	-0.2	0.0	7.3	30.1*
CCOCCCNC(=S)N1CCCN(c2nc3cc(C)c(C)cc3cc2C#N)CC1	4.1	6.9	2.5	2.8	17.7	-1.9
O=C(NC(Nc1nc2ccc([N+](=O)[O-])cc2s1)(C(F)(F)F)C(F)(F)F)c1cccnc1	10.4	5.4	-3.3	-2.4	6.3	7.4
COc1ccc(-n2nnnc2SCC(=O)c2ccc(O)c(O)c2)cc1	9.4	12.0	28.6	-5.4	1.6	29.8*
CCOC(=O)CSc1nc2ccc(N3CCOCC3)cc2c(=O)n1Cc1ccc2c(c1)OCO2	x	x	x	x	x	32.1*
Cc1onc(-c2ccccc2Cl)c1C(=O)Oc1cc(N)n(S(=O)(=O)c2ccc(F)cc2)n1	10.6	35.9*	3.5	7.1	2.6	5.7
Cc1ccc(Sc2ccc(NC(=O)CCN3C(=O)NC4(CCCC4)C3=O)cc2)c(C)c1	2.3	6.8	38.1*	13.5	2.8	31.8*
C#CCN(Cc1cccc(F)c1)C(=O)c1nnc2c3cc(F)ccc3n(S(=O)(=O)c3ccc(OC)cc3)c2n1	x	x	x	10.1	13.3	x
Cc1ccc(NC(=S)NNc2ccc([N+](=O)[O-])cc2S(=O)(=O)Nc2ccccc2C(=O)O)cc1C	17.8	25.1*	38.4*	3.9	-3.8	29.0*
O=C(COC(=O)c1ccc(Cl)c(S(=O)(=O)NCc2ccccc2)c1)NC1CC1	9.5	8.9	21.0	1.4	4.8	13.5
CCCS(=O)(=O)NC(=O)C1(C)CCN(C(=O)C2(c3ccc(Cl)cc3)CCCC2)C1 (stereo not drawn)	x	x	x	7.3	4.8	x
Cc1ccc(C(=O)CSC2=C(C#N)C(c3ccco3)CC(=O)N2)c(C)c1 (stereo not drawn)	15.2	8.2	11.2	8.8	7.2	28.3*
O=S1(=O)c2ccc(Br)cc2OCCC2CCCCN21 (stereo not drawn)	x	x	x	4.9	-3.1	x
CCOC(=O)C1=CCN(S(=O)(=O)c2ccc(Br)cc2)C1c1cccc(Cl)c1 (stereo not drawn)	x	x	x	-5.8	4.1	x
Cc1cccc(CN2[C@@H](C)[C@H](c3ccccc3)Oc3cc(Br)ccc3S2(=O)=O)c1	x	x	x	-0.2	15.1	x
Cc1ccc(O)c(CNc2nc3ccccc3n2C(C)C)c1	5.8	-0.4	8.9	3.1	3.8	6.0
O=C(O)CCc1ccc(NCc2cccc(Oc3ccccc3)c2)cc1	13.6	24.4*	0.2	15.9	-5.5	12.7
O=C(/C=C/c1ccc(S(=O)(=O)NCc2ccco2)cc1)NCc1cccc(Cl)c1	6.5	-0.9	1.9	2.8	6.8	29.0*
CCCC(=O)OC[C@H]1CN(C2CCCC2)S(=O)(=O)c2c(Oc3ccc(F)cc3)cccc2O1	x	x	x	-5.3	-10.7	x
